This passage reports GFP response vs DMSO, GFP response relative to DMSO and GFP response, % of DMSO results from PubChem BioAssay.

Activity calls are given as the source filed them.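 How the source made its calls, unless noted: active means GFP response above 150% of the DMSO level; inconclusive means fewer than 70 events counted for a yeast strain; inactive means the rest.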

The nature of assay [1]: hit retest on RPL19A-GFP reporter strain – cell-based, S. cerevisiae, flow cytometry, cherry picks, mother/daughter gates, confirmation (AID 2270;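 active means GFP response below 50% of the DMSO control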). Conditions: 3 h, at 10 µM, stronger effect = lower value, 100 = same GFP as DMSO wells. (In general: Flow cytometry measures light scatter and fluorescence of single cells or particles in a stream.)
Assay [2] is described as follows: yeast TOR pathway reporter LAP4-GFP change – cell-based, cherry picks, flow cytometry, mother/daughter gates, confirmation (AID 2271;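 active means GFP response above 150% of the DMSO control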;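 further: ratio of sample to DMSO plate mean so 100% equals DMSO level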). Conditions: S. cerevisiae LAP4-GFP strain, 3 h, at 10 µM, stronger effect = higher value, 100 means same as DMSO control. In a few lines:
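System: Alexa 633-stained baker's yeast GFP-fusion strain / Medium: synthetic complete (SC) yeast growth medium / Doses: compound at 10 µM, single point / Times: 3 h treatment at 30 °C with rotation / Detection: HT flow cytometry, GFP fluorescence channel / Benchmarks: DMSO-only negative wells, rapamycin 400 ng/mL positive wells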

Assay [3] in a line: TOR pathway reporter MEP2-GFP, retest of hits – S. cerevisiae, flow cytometry GFP, cherry picks, confirmation (AID 2272;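 active means GFP response above 150% of the DMSO control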;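 further: ratio of well signal to plate DMSO mean so 100% equals DMSO level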). Conditions: S. cerevisiae MEP2-GFP strain, 3 h, at 10 µM, stronger effect = higher value.
Assay [4] is described as follows: yeast AGP1-GFP fluorescence change, single-dose – cell-based, flow cytometry, S. cerevisiae, cherry picks, confirmation (AID 2273).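 Further: median GFP channel fluorescence over the whole cell population gate.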 The following applies: S. cerevisiae AGP1-GFP strain, 3 h, at 10 µM.
Assay [5] can be described thus: TOR pathway CIT2 reporter hit retest – S. cerevisiae, GFP fusion, cherry picks, mother/daughter gates, confirmation (AID 2274). Conditions: S. cerevisiae CIT2-GFP strain, flow cytometry, 3 h, at 10 µM, stronger effect = higher value.
Where [6] appears, read: measured here: daughter cell gate.
The mark [7] stands for this setting: measured here: mother cell gate.
Setting [8] is: measured here: daughter cell gate response.
[9] abbreviates: measured here: mother cell gate response.

In the case of `CCC(=O)Nc1ccc(NC(=O)c2oc3ccccc3c2C)cc1`, the GFP response vs DMSO is 101% (inactive) in assay [1], 95% in assay [1] (setting [6]), 96.3% in assay [1] (setting [7]) and 102% (inactive) in assay [3]. The values for the GFP response relative to DMSO in assay [2], in assay [2] (setting [8]) and in assay [2] (setting [9]) were 99.8% (inactive), 100% and 101%, respectively. Moreover, the GFP response, % of DMSO was 93.9% (inactive) in assay [4], 103% (inactive) in assay [5], 99.7% in assay [5] (setting [6]) and 102% in assay [5] (setting [7]).

`CCc1oc2ccccc2c1C(=O)CCN1CCCCC1`: the GFP response vs DMSO is 99.6% (inactive) in assay [1], 98.4% in assay [1] (setting [6]), 99.6% in assay [1] (setting [7]) and 101% (inactive) in assay [3]. Moreover, the GFP response relative to DMSO is 102% (inactive) in assay [2], 99.1% in assay [2] (setting [8]) and 103% in assay [2] (setting [9]). Further, the GFP response, % of DMSO was 101% (inactive) in assay [4], 98.8% (inactive) in assay [5], 99.2% in assay [5] (setting [6]) and 96.8% in assay [5] (setting [7]).

In the case of `Oc1ccc(N=Nc2ccccc2)o1`, the GFP response vs DMSO in assay [1] was 111% (inactive); in assay [1] (setting [6]), 113%; in assay [1] (setting [7]), 106%; in assay [3] it was 124% (inactive). The GFP response relative to DMSO was 180% (active) in assay [2], 153% in assay [2] (setting [8]) and 173% in assay [2] (setting [9]). For the same compound, the GFP response, % of DMSO in assay [4] is 111% (inactive); in assay [5], 118% (inactive); in assay [5] (setting [6]), 119%; in assay [5] (setting [7]), 110%.

Take `COc1cccc2c1Oc1ncccc1N(C(=O)CCC(=O)NCc1ccc(C)cc1)C2`: the GFP response vs DMSO in assay [1] was 101% (inactive); in assay [1] (setting [6]), 100%; in assay [1] (setting [7]), 103%; in assay [3], 99% (inactive). The GFP response relative to DMSO in assay [2] is 95.7% (inactive); in assay [2] (setting [8]), 94.2%; in assay [2] (setting [9]) it was 96.2%. Also, the GFP response, % of DMSO in assay [4] is 106% (inactive); in assay [5], 98.8% (inactive); in assay [5] (setting [6]), 99.2%; in assay [5] (setting [7]) it was 98.1%.

As for `Cc1cccc(N2C(=O)c3cccc4c(N(C)CCO)ccc(c34)C2=O)c1`, the GFP response vs DMSO is 98.8% (inactive) in assay [1], 96.9% in assay [1] (setting [6]), 99% in assay [1] (setting [7]) and 103% (inactive) in assay [3]. Moreover, the GFP response relative to DMSO in assay [2] is 110% (inactive); in assay [2] (setting [8]) it was 106%; in assay [2] (setting [9]), 109%. The GFP response, % of DMSO was 101% (inactive) in assay [4], 105% (inactive) in assay [5], 105% in assay [5] (setting [6]) and 104% in assay [5] (setting [7]).

On to `COc1ccc(C(c2c(C)[nH]n(C(N)=S)c2=O)C(C#N)C#N)cc1` (stereo unspecified), for which the GFP response vs DMSO in assay [1] is 105% (inactive); in assay [1] (setting [6]) it was 96.2%; in assay [1] (setting [7]), 98.8%; in assay [3] it was 104% (inactive). Besides, the figures for the GFP response relative to DMSO in assay [2], in assay [2] (setting [8]) and in assay [2] (setting [9]) were 317% (active), 246% and 299%, respectively. Moreover, the GFP response, % of DMSO was 101% (inactive) in assay [4], 89.2% (inactive) in assay [5], 92.7% in assay [5] (setting [6]) and 79.3% in assay [5] (setting [7]).

Regarding `CCc1nnc(NC(=O)c2ccc(S(=O)(=O)N3CCCC(C)C3)cc2)o1` (stereo unspecified), the GFP response vs DMSO in assay [1] was 101% (inactive); in assay [1] (setting [6]), 99.1%; in assay [1] (setting [7]) it was 98.5%; in assay [3], 101% (inactive). The GFP response relative to DMSO is 98.2% (inactive) in assay [2], 97.5% in assay [2] (setting [8]) and 100% in assay [2] (setting [9]). Besides, the GFP response, % of DMSO in assay [4] was 105% (inactive); in assay [5], 102% (inactive); in assay [5] (setting [6]), 105%; in assay [5] (setting [7]), 99.3%.

Turning to `Cc1c(NC2=C(Cl)C(=O)N(c3ccccc3)C2=O)c(=O)n(-c2ccccc2)n1C`, the GFP response vs DMSO in assay [1] was 93.5% (inactive); in assay [1] (setting [6]), 97.3%; in assay [1] (setting [7]) it was 95.2%; in assay [3], 99.5% (inactive). The GFP response relative to DMSO in assay [2] was 97.7% (inactive); in assay [2] (setting [8]), 104%; in assay [2] (setting [9]) it was 99.5%. Further, the GFP response, % of DMSO was 103% (inactive) in assay [4], 104% (inactive) in assay [5], 108% in assay [5] (setting [6]) and 96.8% in assay [5] (setting [7]).

Regarding `CN(C)S(=O)(=O)c1cc(NC(=O)CN2CCOCC2)ccc1Cl`, the GFP response vs DMSO in assay [1] is 97.6% (inactive); in assay [1] (setting [6]) it was 97.3%; in assay [1] (setting [7]), 97.7%; in assay [3], 97.2% (inactive). Further, the GFP response relative to DMSO in assay [2] is 95.3% (inactive); in assay [2] (setting [8]), 99%; in assay [2] (setting [9]), 96.4%. Further, the GFP response, % of DMSO in assay [4] is 97.3% (inactive); in assay [5], 100% (inactive); in assay [5] (setting [6]) it was 99.3%; in assay [5] (setting [7]), 102%.

As to `CC(=O)N(\C=C/C=C/C=C1\Sc2ccccc2C1=O)c1ccccc1`, the GFP response vs DMSO in assay [1] is 110% (inactive); in assay [1] (setting [6]), 106%; in assay [1] (setting [7]) it was 108%; in assay [3], 238% (active). Moreover, the GFP response relative to DMSO in assay [2] is 153% (active); in assay [2] (setting [8]), 145%; in assay [2] (setting [9]), 152%. Besides, the GFP response, % of DMSO in assay [4] was 112% (inactive); in assay [5] it was 131% (inactive); in assay [5] (setting [6]) it was 128%; in assay [5] (setting [7]) it was 131%.

For `O=C(NC(=S)NNC(=O)c1ccc(Cl)cc1Cl)c1cccnc1`, the GFP response vs DMSO in assay [1] is 102% (inactive); in assay [1] (setting [6]) it was 103%; in assay [1] (setting [7]) it was 102%; in assay [3], 101% (inactive). In addition, the values for the GFP response relative to DMSO in assay [2], in assay [2] (setting [8]) and in assay [2] (setting [9]) were 97.3% (inactive), 96.6% and 98.2%, respectively. The GFP response, % of DMSO in assay [4] is 104% (inactive); in assay [5], 98.4% (inactive); in assay [5] (setting [6]), 100%; in assay [5] (setting [7]), 96.7%.

On to `COc1ccc(NC(=S)NCCCCCC(=O)C[N+](=O)[O-])cc1`, for which the GFP response vs DMSO in assay [1] is 96% (inactive); in assay [1] (setting [6]) it was 96.4%; in assay [1] (setting [7]) it was 96.1%; in assay [3], 98.3% (inactive). Besides, the GFP response relative to DMSO in assay [2] is 90.2% (inactive); in assay [2] (setting [8]), 91.2%; in assay [2] (setting [9]) it was 89.7%. For the same compound, the GFP response, % of DMSO was 98.7% (inactive) in assay [4], 99.7% (inactive) in assay [5], 101% in assay [5] (setting [6]) and 97.3% in assay [5] (setting [7]).

Take `CCOC(=O)C(CC)Sc1ncnc2c1nnn2-c1ccc(F)cc1` (stereo unspecified): the GFP response vs DMSO in assay [1] was 94.8% (inactive); in assay [1] (setting [6]), 95.1%; in assay [1] (setting [7]), 95.8%; in assay [3], 96.2% (inactive). Moreover, the values for the GFP response relative to DMSO in assay [2], in assay [2] (setting [8]) and in assay [2] (setting [9]) were 101% (inactive), 101% and 99.3%, respectively. The GFP response, % of DMSO was 94.8% (inactive) in assay [4], 96.9% (inactive) in assay [5], 97.2% in assay [5] (setting [6]) and 97.3% in assay [5] (setting [7]).

`Cc1nn2c(N3CCOCC3)c3c(nc2c1-c1ccccc1)CCCC3`: the GFP response vs DMSO in assay [1] is 103% (inactive); in assay [1] (setting [6]), 102%; in assay [1] (setting [7]), 102%; in assay [3] it was 103% (inactive). The GFP response relative to DMSO was 101% (inactive) in assay [2], 96% in assay [2] (setting [8]) and 102% in assay [2] (setting [9]). Besides, the GFP response, % of DMSO in assay [4] was 103% (inactive); in assay [5], 103% (inactive); in assay [5] (setting [6]) it was 101%; in assay [5] (setting [7]), 102%.

As to `C=CCOc1ccc(/C=C2\N=C(C)OC2=O)cc1OC`, the GFP response vs DMSO was 105% (inactive) in assay [1], 107% in assay [1] (setting [6]), 103% in assay [1] (setting [7]) and 119% (inactive) in assay [3]. Further, the values for the GFP response relative to DMSO in assay [2], in assay [2] (setting [8]) and in assay [2] (setting [9]) were 137% (inactive), 136% and 136%, respectively. Also, the GFP response, % of DMSO is 94.5% (inactive) in assay [4], 103% (inactive) in assay [5], 106% in assay [5] (setting [6]) and 99.7% in assay [5] (setting [7]).

Turning to `CN(C(=O)c1ccccc1Cl)c1ccccc1`, the GFP response vs DMSO in assay [1] was 100% (inactive); in assay [1] (setting [6]), 100%; in assay [1] (setting [7]), 98.8%; in assay [3] it was 97.2% (inactive). Further, the GFP response relative to DMSO in assay [2] was 94.1% (inactive); in assay [2] (setting [8]), 96%; in assay [2] (setting [9]) it was 93.4%. The GFP response, % of DMSO in assay [4] was 103% (inactive); in assay [5], 101% (inactive); in assay [5] (setting [6]), 103%; in assay [5] (setting [7]), 102%.
